In ChEMBL document CHEMBL5649168, “Discovery of a selective catalytic p300/CBP inhibitor that targets lineage-specific tumours” (Nature, 2017):
Calls of active or inactive are those of the source. The calls are words filed in the database; no cut-off is given here.

Key:
CA46 = experiment: Antiproliferative activity against human CA46 cells assessed as inhibition of cell viability incubated for 3 to 5 days by Celltiter-Glo luminescent assay; assay type: functional, cell-based
[1] = Inhibition of CDK9/Cyclin K (unknown origin); set-up: species or system Homo sapiens
Toledo = experiment: Antiproliferative activity against human Toledo cells assessed as inhibition of cell viability incubated for 3 to 5 days by Celltiter-Glo luminescent assay; assay type: functional, cell-based
[2] = biological target: Mitogen-activated protein kinase 9 (Homo sapiens, UniProt P45984); experiment: Inhibition of JNK2 (unknown origin)
cells [3] = settings: Homo sapiens, SC-1
[4] = biological target: Platelet-derived growth factor receptor beta (Homo sapiens, UniProt P09619); experiment: Inhibition of PDGFRbeta (unknown origin)
NCI-H23 = experiment: Antiproliferative activity against human NCI-H23 cells assessed as inhibition of cell viability incubated for 3 to 5 days by Celltiter-Glo luminescent assay; assay type: functional, cell-based
[5] = biological target: Bromodomain testis-specific protein (Homo sapiens, UniProt Q58F21); experiment: Inhibition of BRDT (unknown origin)
4T1 = experiment: Antiproliferative activity against mouse 4T1 cells assessed as inhibition of cell viability incubated for 3 to 5 days by Celltiter-Glo luminescent assay; assay type: functional, cell-based
NCI-H510A = experiment: Antiproliferative activity against human NCI-H510A cells assessed as inhibition of cell viability incubated for 3 to 5 days by Celltiter-Glo luminescent assay; assay type: functional, cell-based
[6] = biological target: Mitogen-activated protein kinase 1 (Homo sapiens, UniProt P28482); experiment: Inhibition of Erk2 (unknown origin)
Insulin receptor = Insulin receptor (Homo sapiens, UniProt P06213); experiment: Inhibition of InsR (unknown origin)
Kasumi 1 = experiment: cells; settings: Homo sapiens
[7] = biological target: T1, CREB-binding protein/Histone acetyltransferase p300 (Homo sapiens, UniProt Q09472+Q92793); experiment: Inhibition of p300/CBP in human 22Rv1 cells assessed as reduction in H3K18Ac level incubated for 3 hrs by Hoechst 33342 staining based high content microscopy analysis; assay type: cell-based
T1 sequence (Q09472 whole entry, looked up): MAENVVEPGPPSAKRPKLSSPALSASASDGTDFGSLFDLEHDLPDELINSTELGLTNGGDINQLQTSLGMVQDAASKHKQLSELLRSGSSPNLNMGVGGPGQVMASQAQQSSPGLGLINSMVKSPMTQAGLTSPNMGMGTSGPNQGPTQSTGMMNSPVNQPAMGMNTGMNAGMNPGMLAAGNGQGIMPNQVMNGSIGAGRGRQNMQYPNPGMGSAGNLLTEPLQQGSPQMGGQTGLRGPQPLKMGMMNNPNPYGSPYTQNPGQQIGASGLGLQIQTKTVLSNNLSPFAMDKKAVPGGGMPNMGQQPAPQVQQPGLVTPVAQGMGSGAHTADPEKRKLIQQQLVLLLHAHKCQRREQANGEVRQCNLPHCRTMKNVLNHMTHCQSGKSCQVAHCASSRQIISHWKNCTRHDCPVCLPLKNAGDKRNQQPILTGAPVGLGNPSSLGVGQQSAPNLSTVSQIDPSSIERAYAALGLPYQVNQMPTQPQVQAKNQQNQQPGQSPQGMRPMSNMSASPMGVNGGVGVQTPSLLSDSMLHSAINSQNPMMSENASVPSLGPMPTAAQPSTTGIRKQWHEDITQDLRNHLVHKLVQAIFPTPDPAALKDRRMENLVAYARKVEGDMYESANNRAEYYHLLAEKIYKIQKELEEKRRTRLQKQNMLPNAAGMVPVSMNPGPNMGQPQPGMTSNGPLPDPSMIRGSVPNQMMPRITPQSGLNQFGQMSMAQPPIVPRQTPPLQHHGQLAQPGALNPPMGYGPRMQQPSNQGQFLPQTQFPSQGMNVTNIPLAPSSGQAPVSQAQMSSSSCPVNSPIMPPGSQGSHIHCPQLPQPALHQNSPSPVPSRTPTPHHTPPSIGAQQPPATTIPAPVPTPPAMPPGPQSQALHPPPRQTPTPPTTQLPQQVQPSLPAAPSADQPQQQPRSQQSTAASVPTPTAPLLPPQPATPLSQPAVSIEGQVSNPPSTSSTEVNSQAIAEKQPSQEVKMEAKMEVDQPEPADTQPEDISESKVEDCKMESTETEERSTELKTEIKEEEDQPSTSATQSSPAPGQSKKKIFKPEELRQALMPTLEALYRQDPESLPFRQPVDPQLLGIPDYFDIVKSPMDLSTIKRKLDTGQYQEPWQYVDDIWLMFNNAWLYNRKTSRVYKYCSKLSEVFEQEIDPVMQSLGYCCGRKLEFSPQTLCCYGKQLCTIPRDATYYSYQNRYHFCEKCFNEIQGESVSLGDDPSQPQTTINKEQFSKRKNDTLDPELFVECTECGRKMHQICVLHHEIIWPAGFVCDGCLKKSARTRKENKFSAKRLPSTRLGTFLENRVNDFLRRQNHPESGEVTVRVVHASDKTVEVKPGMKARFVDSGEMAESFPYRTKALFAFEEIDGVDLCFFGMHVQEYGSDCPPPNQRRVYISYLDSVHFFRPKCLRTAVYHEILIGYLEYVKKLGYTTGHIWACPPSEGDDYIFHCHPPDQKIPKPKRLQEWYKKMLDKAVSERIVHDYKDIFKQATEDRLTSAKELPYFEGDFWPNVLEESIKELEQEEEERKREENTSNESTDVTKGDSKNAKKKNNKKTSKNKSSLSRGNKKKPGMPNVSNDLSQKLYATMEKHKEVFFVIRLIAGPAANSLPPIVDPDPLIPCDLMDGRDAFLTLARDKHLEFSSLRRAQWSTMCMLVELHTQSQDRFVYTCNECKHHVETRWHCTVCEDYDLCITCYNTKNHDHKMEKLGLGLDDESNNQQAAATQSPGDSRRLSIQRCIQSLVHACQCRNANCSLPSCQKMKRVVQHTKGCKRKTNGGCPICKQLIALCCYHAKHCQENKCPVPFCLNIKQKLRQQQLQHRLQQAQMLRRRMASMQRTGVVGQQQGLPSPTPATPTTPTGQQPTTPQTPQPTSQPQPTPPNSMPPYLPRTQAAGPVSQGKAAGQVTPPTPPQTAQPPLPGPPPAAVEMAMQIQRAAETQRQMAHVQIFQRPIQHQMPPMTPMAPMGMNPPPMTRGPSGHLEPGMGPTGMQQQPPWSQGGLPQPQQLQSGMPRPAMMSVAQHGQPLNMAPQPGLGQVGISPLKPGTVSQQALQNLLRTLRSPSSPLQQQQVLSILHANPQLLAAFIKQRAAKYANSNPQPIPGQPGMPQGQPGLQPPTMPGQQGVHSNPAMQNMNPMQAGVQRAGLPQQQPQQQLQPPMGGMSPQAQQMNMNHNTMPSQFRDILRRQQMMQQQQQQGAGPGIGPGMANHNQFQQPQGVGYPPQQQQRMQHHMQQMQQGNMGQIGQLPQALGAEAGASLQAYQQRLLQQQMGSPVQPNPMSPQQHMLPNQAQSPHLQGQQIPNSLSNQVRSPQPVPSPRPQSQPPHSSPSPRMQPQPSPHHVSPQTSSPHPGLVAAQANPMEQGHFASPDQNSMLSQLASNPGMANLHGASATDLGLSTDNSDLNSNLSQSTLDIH
T1 sequence (Q92793 whole entry, looked up): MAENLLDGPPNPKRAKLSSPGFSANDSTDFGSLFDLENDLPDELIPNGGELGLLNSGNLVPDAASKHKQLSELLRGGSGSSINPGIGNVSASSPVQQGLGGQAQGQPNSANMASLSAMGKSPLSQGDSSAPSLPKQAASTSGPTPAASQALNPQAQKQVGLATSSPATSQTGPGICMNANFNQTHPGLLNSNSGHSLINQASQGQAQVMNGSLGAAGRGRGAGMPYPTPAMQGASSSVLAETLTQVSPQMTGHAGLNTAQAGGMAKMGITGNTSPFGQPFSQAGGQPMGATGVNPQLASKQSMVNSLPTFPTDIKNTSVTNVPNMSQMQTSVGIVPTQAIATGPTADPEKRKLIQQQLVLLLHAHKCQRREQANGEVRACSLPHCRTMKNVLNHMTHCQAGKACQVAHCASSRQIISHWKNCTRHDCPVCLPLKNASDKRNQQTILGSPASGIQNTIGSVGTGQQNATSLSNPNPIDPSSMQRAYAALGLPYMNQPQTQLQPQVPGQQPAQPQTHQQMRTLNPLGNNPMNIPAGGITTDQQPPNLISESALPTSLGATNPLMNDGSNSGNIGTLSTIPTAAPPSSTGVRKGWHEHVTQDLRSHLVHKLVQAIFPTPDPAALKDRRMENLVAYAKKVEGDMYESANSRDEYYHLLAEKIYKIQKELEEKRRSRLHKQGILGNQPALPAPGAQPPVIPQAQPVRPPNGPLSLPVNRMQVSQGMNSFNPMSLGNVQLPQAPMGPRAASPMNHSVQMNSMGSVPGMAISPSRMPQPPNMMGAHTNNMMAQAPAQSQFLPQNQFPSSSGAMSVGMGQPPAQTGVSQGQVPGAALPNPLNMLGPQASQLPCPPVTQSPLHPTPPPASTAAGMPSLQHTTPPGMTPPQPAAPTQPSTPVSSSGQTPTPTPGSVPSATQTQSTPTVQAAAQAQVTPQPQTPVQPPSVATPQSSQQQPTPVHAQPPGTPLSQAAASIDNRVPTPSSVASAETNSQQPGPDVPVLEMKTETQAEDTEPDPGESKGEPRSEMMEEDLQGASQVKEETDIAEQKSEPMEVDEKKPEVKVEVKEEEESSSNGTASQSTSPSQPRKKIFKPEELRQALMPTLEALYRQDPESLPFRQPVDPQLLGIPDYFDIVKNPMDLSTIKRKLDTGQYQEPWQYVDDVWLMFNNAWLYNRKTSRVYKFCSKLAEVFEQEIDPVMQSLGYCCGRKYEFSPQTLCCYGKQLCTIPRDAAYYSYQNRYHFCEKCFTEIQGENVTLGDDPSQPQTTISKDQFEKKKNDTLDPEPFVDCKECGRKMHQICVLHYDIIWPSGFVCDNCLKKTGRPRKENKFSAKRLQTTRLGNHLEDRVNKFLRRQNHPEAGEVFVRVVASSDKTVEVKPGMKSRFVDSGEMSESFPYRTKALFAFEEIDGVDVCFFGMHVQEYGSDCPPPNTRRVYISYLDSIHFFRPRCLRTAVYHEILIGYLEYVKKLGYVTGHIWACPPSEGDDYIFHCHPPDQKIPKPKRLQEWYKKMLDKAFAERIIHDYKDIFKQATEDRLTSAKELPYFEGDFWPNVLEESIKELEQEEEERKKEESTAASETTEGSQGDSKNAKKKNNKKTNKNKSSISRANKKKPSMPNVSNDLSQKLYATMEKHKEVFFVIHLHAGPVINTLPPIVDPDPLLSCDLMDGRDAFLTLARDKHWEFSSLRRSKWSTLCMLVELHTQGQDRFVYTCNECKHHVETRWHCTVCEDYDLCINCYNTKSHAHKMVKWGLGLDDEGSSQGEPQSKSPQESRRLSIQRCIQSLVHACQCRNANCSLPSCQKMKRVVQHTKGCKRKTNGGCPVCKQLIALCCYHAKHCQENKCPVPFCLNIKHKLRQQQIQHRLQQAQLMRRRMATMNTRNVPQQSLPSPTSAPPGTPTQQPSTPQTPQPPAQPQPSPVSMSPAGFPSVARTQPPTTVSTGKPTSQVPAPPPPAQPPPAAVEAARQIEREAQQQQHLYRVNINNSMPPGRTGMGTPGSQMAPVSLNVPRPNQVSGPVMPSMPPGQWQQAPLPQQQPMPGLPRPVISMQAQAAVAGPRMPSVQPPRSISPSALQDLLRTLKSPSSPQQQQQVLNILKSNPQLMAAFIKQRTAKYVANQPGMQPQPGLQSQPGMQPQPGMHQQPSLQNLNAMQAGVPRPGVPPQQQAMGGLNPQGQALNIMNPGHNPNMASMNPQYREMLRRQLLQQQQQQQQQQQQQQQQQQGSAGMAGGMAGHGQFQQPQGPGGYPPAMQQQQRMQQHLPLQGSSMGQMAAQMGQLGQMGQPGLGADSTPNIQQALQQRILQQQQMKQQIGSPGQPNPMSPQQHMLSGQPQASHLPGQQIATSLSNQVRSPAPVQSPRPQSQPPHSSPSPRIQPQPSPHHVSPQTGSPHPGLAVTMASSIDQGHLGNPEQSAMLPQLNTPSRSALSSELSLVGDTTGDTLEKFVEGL
Procedure, shortened: (§1)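 Cells received an 8-point half-log dilution series from 10 µM. They were then fixed in 10% formaldehyde (10 min, RT), permeabilised with 0.1% Triton X-100 and blocked with 1% BSA for 1 h. Primary antibodies were applied overnight at 4 °C, followed by Alexa488 anti-rabbit, Alexa555 anti-mouse and Hoechst 33342 for 1 h. Fifteen fields per well were imaged and average mean intensity taken. EC50 came from a sigmoidal fit.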

NCI-H1048 = experiment: Antiproliferative activity against human NCI-H1048 cells assessed as inhibition of cell viability incubated for 3 to 5 days by Celltiter-Glo luminescent assay; assay type: functional, cell-based
HT = experiment: Antiproliferative activity against human HT cells assessed as inhibition of cell viability incubated for 3 to 5 days by Celltiter-Glo luminescent assay; assay type: functional, cell-based
COLO-679 = experiment: Antiproliferative activity against human COLO-679 cells assessed as inhibition of cell viability incubated for 3 to 5 days by Celltiter-Glo luminescent assay; assay type: functional, cell-based
[8] = biological target: Mitogen-activated protein kinase kinase kinase kinase 2 (Homo sapiens, UniProt Q12851); experiment: Inhibition of MAP4K2 (unknown origin)
[9] = Half life in CB17 SCID mouse xenografted with LuCaP-77 CR cell at 200 mg/kg, ip administered for 7 days; assay type: ADME, organism-based; settings: in vivo, time 7 day
OCI-Ly7 = experiment: Antiproliferative activity against human OCILY7 cells assessed as inhibition of cell viability incubated for 3 to 5 days by Celltiter-Glo luminescent assay; assay type: functional, cell-based
[10] = biological target: Inhibitor of nuclear factor kappa-B kinase subunit epsilon (Homo sapiens, UniProt Q14164); experiment: Inhibition of IKKE (unknown origin)
NCI-H187 = experiment: Antiproliferative activity against human NCI-H187 cells assessed as inhibition of cell viability incubated for 3 to 5 days by Celltiter-Glo luminescent assay; assay type: functional, cell-based
VCaP = experiment: Antiproliferative activity against human VCaP cells assessed as inhibition of cell viability incubated for 3 to 5 days by Celltiter-Glo luminescent assay; assay type: functional, cell-based
LuCaP-77 CR cell [11] = settings: Homo sapiens, dose 100.0 mg/kg, time 7.0 day
Aurora kinase A = Aurora kinase A (Homo sapiens, UniProt O14965); experiment: Inhibition of Aurora2 (unknown origin)
[12] = biological target: T1, CREB-binding protein/Histone acetyltransferase p300; experiment: Inhibition of p300/CBP in human 22Rv1 cells assessed as reduction in H3K18Ac level incubated for 1 hr by Hoechst 33342 staining based high content microscopy analysis; assay type: cell-based; procedure, shortened: as §1
cells [13] = settings: Homo sapiens, MINO
[14] = Inhibition of CDK7/Cyclin H (unknown origin); set-up: species or system Homo sapiens
NU-DHL-1 = experiment: Antiproliferative activity against human NU-DHL-1 cells assessed as inhibition of cell viability incubated for 3 to 5 days by Celltiter-Glo luminescent assay; assay type: functional, cell-based
LuCaP-77 CR cell [15] = settings: Homo sapiens, dose 100.0 mg/kg, time 7.0 day; remark: listed apart in the source
EMT6 = experiment: Antiproliferative activity against mouse EMT6 cells assessed as inhibition of cell viability incubated for 3 to 5 days by Celltiter-Glo luminescent assay; assay type: functional, cell-based
[16] = biological target: Rho-associated protein kinase 2 (Homo sapiens, UniProt O75116); experiment: Inhibition of Rock2 (unknown origin)
[17] = biological target: Bromodomain-containing protein 4 (Homo sapiens, UniProt O60885); experiment: Inhibition of BRD4 (unknown origin)
[18] = biological target: Calcium/calmodulin-dependent protein kinase type 1D (Homo sapiens, UniProt Q8IU85); experiment: Inhibition of CAMK1D (unknown origin)
Rec1 = experiment: Antiproliferative activity against human REC1 cells assessed as inhibition of cell viability incubated for 3 to 5 days by Celltiter-Glo luminescent assay; assay type: functional, cell-based
[19] = biological target: Tyrosine-protein kinase JAK3 (Homo sapiens, UniProt P52333); experiment: Inhibition of JAK3 (unknown origin)
[20] = Ratio of drug concentration in brain to plasma in CB17 SCID mouse xenografted with LuCaP-77 CR cell at 50 mg/kg, po measured after 24 hrs
BJAB = experiment: Antiproliferative activity against human BJAB cells assessed as inhibition of cell viability incubated for 3 to 5 days by Celltiter-Glo luminescent assay; assay type: functional, cell-based
[21] = biological target: Ca2+ channel (L, dihydropyridine site) (Homo sapiens, UniProt O60840+Q01668+Q13698+Q13936); experiment: Inhibition of Ca2+ channel (L, dihydropyridine site) (unknown origin) at 10 uM by radioligand binding assay relative to control; assay type: protein assay
NCI-H1373 = experiment: Antiproliferative activity against human NCI-H1373 cells assessed as inhibition of cell viability incubated for 3 to 5 days by Celltiter-Glo luminescent assay; assay type: functional, cell-based
Farage = experiment: Antiproliferative activity against human Farage cells assessed as inhibition of cell viability incubated for 3 to 5 days by Celltiter-Glo luminescent assay; assay type: functional, cell-based
[22] = biological target: Tyrosine-protein kinase Lck (Homo sapiens, UniProt P06239); experiment: Inhibition of Lck (unknown origin)

CNC(=O)Nc1ccc2c(c1)CC[C@@]21OC(=O)N(CC(=O)N(Cc2ccc(F)cc2)[C@@H](C)C(F)(F)F)C1=O [A-485]
EC50 (CA46): 480 nM
IC50 [1]: > 10 µM
EC50 (Toledo): 490 nM
IC50 [2]: > 10 µM
EC50 (cells [3]): 1690 nM
IC50 [4]: > 10 µM
EC50 (NCI-H23): 1790 nM
IC50 [5]: > 10 µM
EC50 (4T1): > 10 µM
EC50 (NCI-H510A): > 10 µM
IC50 [6]: > 10 µM
IC50 (Insulin receptor): > 10 µM
EC50 (Kasumi 1): 290 nM
INH [7]: 1.14 µM
EC50 (NCI-H1048): > 10 µM
EC50 (HT): > 10 µM
EC50 (COLO-679): 2260 nM
IC50 [8]: > 10 µM
half-life [9]: 180 min
EC50 (OCI-Ly7): 1810 nM
IC50 [10]: > 10 µM
EC50 (NCI-H187): > 10 µM
EC50 (VCaP): 40 nM
inhibition (LuCaP-77 CR cell [11]): Active
IC50 (Aurora kinase A): > 10 µM
INH [12]: 2.39 µM
EC50 (cells [13]): 530 nM
IC50 [14]: > 10 µM
EC50 (NU-DHL-1): 530 nM
inhibition (LuCaP-77 CR cell [15]): inactive
EC50 (EMT6): 500 nM
IC50 [16]: > 10 µM
IC50 [17]: > 10 µM
IC50 [18]: > 10 µM
EC50 (Rec1): > 10 µM
IC50 [19]: > 10 µM
Kp at 24 h [20]: 0.097
EC50 (BJAB): 280 nM
inhibition at 10 µM [21]: -9%
EC50 (NCI-H1373): 2340 nM
EC50 (Farage): > 10 µM
IC50 [22]: > 10 µM
